# Assay results published in ChEMBL document CHEMBL1154198, “Chemical genetics of Plasmodium falciparum” (Nature, 2010).
# Experiments:
# [1] = test system: Plasmodium falciparum; assay: ST_JUDE: Plasmodium falciparum 3D7 EC50 (uM) as measured by SYBR green dye; assay type: functional, organism-based
# [2] = test system: Plasmodium falciparum; assay: ST_JUDE: Plasmodium falciparum K1 EC50 (uM) as measured by SYBR green dye; assay type: functional, organism-based
# [3] = test system: Plasmodium falciparum; assay: ST_JUDE: Cytotoxicity against Plasmodium falciparum 3D7; assay type: functional, organism-based
# How it was run: (§1)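 Asexual P. falciparum grown in human erythrocytes, exposed to compounds for 72 h, and growth read as the DNA quantity in treated versus control cultures. Dose-response run at 12 concentrations from 10 μM to 5 nM.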
# [4] = test system: Plasmodium falciparum; assay: ST_JUDE: Cytotoxicity against Plasmodium falciparum K1; assay type: functional, organism-based; how it was run: as §1
# [5] = test system: Plasmodium falciparum; assay: ST_JUDE: Cytotoxicity against Plasmodium falciparum V1/S; assay type: functional, organism-based
# [6] = test system: Toxoplasma gondii; assay: ST_JUDE: Growth inhibition of to Toxoplasma gondii, in human U-2OS cells, as measured by luciferase.; assay type: functional, organism-based; conditions: RH, U2OS
# How it was run: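 T. gondii parasites engineered to express luciferase; drug sensitivity read by luminescence.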
# [7] = test system: Trypanosoma brucei; assay: ST_JUDE: Cytotoxicity using luciferase to measure ATP as an indicator of the viability of Trypanosoma brucei; assay type: functional, organism-based
# [8] = test system: Leishmania major; assay: ST_JUDE: Cytotoxicity using Alamar Blue to measure viability of Leishmania major; assay type: functional, organism-based
# How it was run: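 L. major promastigotes; drug susceptibility read with Alamar Blue.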
# [9] = ST_JUDE: Cytotoxicity using luciferase to measure ATP as an indicator of the viability of human foreskin fibroblast cells (BJ); assay type: toxicity, cell-based
# [10] = ST_JUDE: Cytotoxicity using luciferase to measure ATP as an indicator of the viability of human epithelial hepatocellular carcinoma cells (HepG2); assay type: toxicity, cell-based
# [11] = ST_JUDE: Cytotoxicity using luciferase to measure ATP as an indicator of the viability of human epithelial embryonic kidney cells (HEK293); assay type: toxicity, cell-based
# [12] = ST_JUDE: Cytotoxicity using luciferase to measure ATP as an indicator of the viability of human Burkitt''s lymphoma lymphoblast cells (Raji); assay type: toxicity, cell-based
# [13] = test system: Plasmodium falciparum; assay: ST_JUDE: Cytotoxicity against Plasmodium falciparum Dd2; assay type: functional, organism-based
# [14] = test system: Plasmodium falciparum; assay: ST_JUDE: Cytotoxicity against Plasmodium falciparum W2; assay type: functional, organism-based
# [15] = test system: Plasmodium falciparum; assay: ST_JUDE: Cytotoxicity against Plasmodium falciparum SB-A6; assay type: functional, organism-based
# [16] = test system: Plasmodium falciparum; assay: ST_JUDE: Cytotoxicity against Plasmodium falciparum D10 transfected with yeast DHOD; assay type: functional, organism-based
SMILES,EC50 [1] [µM],EC50 [2] [µM],EC50 [3] [µM],EC50 [4] [µM],EC50 [5] [µM],EC50 [6] [µM],EC50 [7] [µM],EC50 [8] [µM],EC50 [9] [µM],EC50 [10] [µM],EC50 [11] [µM],EC50 [12] [µM],EC50 [13] [µM],EC50 [14] [µM],EC50 [15] [µM],EC50 [16] [µM]
OC(CNC1CCCCC1)Cn1c2ccc(Cl)cc2c2cc(Cl)ccc21 (stereo not drawn),0.388,0.172,1.39,0.348,0.975,> 21.3,1.97,> 16.6,> 38.8,17.2,> 38.8,> 38.8,0.132,0.177,1.05,0.916
Cc1cccc(CN2CCC(CNC(=S)Nc3ccc4nc(N5CCN(C)CC5)cc(C)c4c3)CC2)c1,0.395,1.25,1.14,0.995,1.99,> 23.2,4.8,> 18.1,9.56,6.04,13.6,22.6,0.506,2.23,0.708,1.05
CCCO/C(O)=C1\C(C)=NC2=C(C(=O)CC(c3ccc(OC)c(OC)c3)C2)C1c1ccccc1OC (stereo not drawn),0.276,0.125,0.385,0.328,0.392,16.1,10.4,> 20.1,> 47,> 47,> 47,> 47,0.416,0.29,0.288,0.414
